Assay results from ChEMBL document CHEMBL1148178, “Dicranin, an antimicrobial and 15-lipoxygenase inhibitor from the moss Dicranum scoparium” (1993).
Active and inactive are the calls of the source. The calls are words filed in the database; no cut-off is given here.

Experiments:
[1] = test system: Escherichia coli; test: Antibacterial activity against Escherichia coli B74-1 at 1 mg/disk after 24 hrs by disk diffusion assay; type: functional, organism-based
Outline: (§1)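 Sterile 6 mm filter-paper disc bearing sample set in the centre of a Petri dish of 15 ml plate count agar. Overlaid with 3 ml soft nutrient agar (nutrient broth + 0.7% agar) seeded with 1% of a 16–18 h culture of the test strain. Read-out is the diameter of the growth-free zone around the disc.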

[2] = test system: Salmonella typhimurium; test: Antibacterial activity against Salmonella Typhimurium NCIB 10248 at 1 mg/disk after 24 hrs by disk diffusion assay; type: functional, organism-based; conditions: Salmonella enterica subsp. enterica serovar Typhimurium; outline: as §1
[3] = test system: Pseudomonas aeruginosa; test: Antibacterial activity against Pseudomonas aeruginosa ATCC 10145 at 1 mg/disk after 24 hrs by disk diffusion assay; type: functional, organism-based; outline: as §1
[4] = test system: Pseudomonas putida; test: Antibacterial activity against Pseudomonas putida T-AQ 18/YF18 at 1 mg/disk after 24 hrs by disk diffusion assay; type: functional, organism-based; outline: as §1
[5] = test system: Geobacillus stearothermophilus; test: Antibacterial activity against Bacillus stearothermophilus NCA 1518 after 24 hrs by disk diffusion assay; type: functional, organism-based; outline: as §1
[6] = test system: Enterococcus faecalis; test: Antibacterial activity against Streptococcus faecalis NCIB 775 after 24 hrs by disk diffusion assay; type: functional, organism-based; outline: as §1
[7] = test system: Bacillus cereus; test: Bactericidal activity against Bacillus cereus NCIB 3329 at 150 ug/ml by liquid culture assay; type: functional, organism-based
Outline: (§2)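 Wells hold brain heart infusion (200 µl) plus 50 µl inoculum at 10³–10⁵ cfu/ml, with dicranin added as the sodium salt in water (10–200 μg/ml tested). Cultures are incubated at the strain's optimal growth temperature. Duplicate 100 µl samples are taken at 0, 2, 4, 6, 8 and 24 h, diluted in tryptone salt to 10–500 bacteria/plate, plated on plate count agar, and colonies counted after 24 h.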

[8] = test system: Bacillus cereus; test: Bactericidal activity against Bacillus cereus NCIB 3329 at 100 ug/ml upto 4 hrs by liquid culture assay; type: functional, organism-based; outline: as §2
[9] = test system: Bacillus cereus; test: Bactericidal activity against Bacillus cereus NCIB 3329 at 50 ug/ml by liquid culture assay; type: functional, organism-based; outline: as §2
[10] = test system: Bacillus cereus; test: Bactericidal activity against Bacillus cereus NCIB 3329 at 10 ug/ml by liquid culture assay; type: functional, organism-based; outline: as §2
[11] = test system: Geobacillus stearothermophilus; test: Bactericidal activity against sBacillus stearothermophilus NCA 1518 at 200 ug/ml by liquid culture assay; type: functional, organism-based; outline: as §2
[12] = test system: Geobacillus stearothermophilus; test: Bactericidal activity against Bacillus stearothermophilus NCA 1518 at 50 to 150 ug/ml upto 4 hrs by liquid culture assay; type: functional, organism-based; outline: as §2
[13] = test system: Geobacillus stearothermophilus; test: Bacteriostatic activity against Bacillus stearothermophilus NCA 1518 at 50 to 150 ug/ml after 4 hrs by liquid culture assay; type: functional, organism-based; outline: as §2
[14] = test system: Geobacillus stearothermophilus; test: Antibacterial activity against Bacillus stearothermophilus NCA 1518 at 1000 ug/disk after 24 hrs by disk diffusion assay; type: functional; conditions: read-out: Diameter of inhibition zone; outline: as §1
[15] = test system: Geobacillus stearothermophilus; test: Antibacterial activity against Bacillus stearothermophilus NCA 1518 at 500 ug/disk after 24 hrs by disk diffusion assay; type: functional; conditions: read-out: Diameter of inhibition zone; outline: as §1
[16] = test system: Geobacillus stearothermophilus; test: Antibacterial activity against Bacillus stearothermophilus NCA 1518 at 250 ug/disk after 24 hrs by disk diffusion assay; type: functional; conditions: read-out: Diameter of inhibition zone; outline: as §1
[17] = test system: Geobacillus stearothermophilus; test: Antibacterial activity against Bacillus stearothermophilus NCA 1518 at 125 ug/disk after 24 hrs by disk diffusion assay; type: functional; conditions: read-out: Diameter of inhibition zone; outline: as §1
[18] = test system: Geobacillus stearothermophilus; test: Antibacterial activity against Bacillus stearothermophilus NCA 1518 at 100 ug/disk after 24 hrs by disk diffusion assay; type: functional; conditions: read-out: Diameter of inhibition zone; outline: as §1
[19] = test system: Geobacillus stearothermophilus; test: Antibacterial activity against Bacillus stearothermophilus NCA 1518 at 75 ug/disk after 24 hrs by disk diffusion assay; type: functional; conditions: read-out: Diameter of inhibition zone; outline: as §1
[20] = test system: Geobacillus stearothermophilus; test: Antibacterial activity against Bacillus stearothermophilus NCA 1518 at 50 ug/disk after 24 hrs by disk diffusion assay; type: functional; conditions: read-out: Diameter of inhibition zone; outline: as §1
[21] = test system: Geobacillus stearothermophilus; test: Antibacterial activity against Bacillus stearothermophilus NCA 1518 at 25 ug/disk after 24 hrs by disk diffusion assay; type: functional; conditions: read-out: Diameter of inhibition zone; outline: as §1
[22] = test system: Geobacillus stearothermophilus; test: Antibacterial activity against Bacillus stearothermophilus NCA 1518 at 10 ug/disk after 24 hrs by disk diffusion assay; type: functional; conditions: read-out: Diameter of inhibition zone; outline: as §1
[23] = test system: Bacillus cereus; test: Antibacterial activity against Bacillus cereus NCIB 3329 at 1000 ug/disk after 24 hrs by disk diffusion assay; type: functional; conditions: read-out: Diameter of inhibition zone; outline: as §1
[24] = test system: Bacillus cereus; test: Antibacterial activity against Bacillus cereus NCIB 3329 at 500 ug/disk after 24 hrs by disk diffusion assay; type: functional; conditions: read-out: Diameter of inhibition zone; outline: as §1
[25] = test system: Bacillus cereus; test: Antibacterial activity against Bacillus cereus NCIB 3329 at 250 ug/disk after 24 hrs by disk diffusion assay; type: functional; conditions: read-out: Diameter of inhibition zone; outline: as §1
[26] = test system: Bacillus cereus; test: Antibacterial activity against Bacillus cereus NCIB 3329 at 125 ug/disk after 24 hrs by disk diffusion assay; type: functional; conditions: read-out: Diameter of inhibition zone; outline: as §1

In the case of `CC/C=C\C/C=C\C/C=C\CC#CCCCCC(=O)O` [DICRANIN], the Activity [1] is reported as “inactive”, the Activity [2] is reported as “inactive” and the Activity [3] is reported as “inactive”. For the same compound, the Activity [4] was “inactive”, the Activity [5] was “Active” and the Activity [6] was “Active”. For the same compound, the Activity [7] was “Active”, the Activity [8] was “Active” and the Activity [9] was “Active”. The Activity [10] was “inactive”, the Activity [11] was “Active” and the Activity [12] was “Active”. The Activity [13] was “Active”, the zone of inhibition at 1000 µg/disc [14] was 35 mm and the zone of inhibition at 500 µg/disc [15] was 32 mm. The zone of inhibition at 250 µg/disc [16] was 26 mm, the zone of inhibition at 125 µg/disc [17] was 17 mm and the zone of inhibition at 100 µg/disc [18] was 16 mm. The zone of inhibition at 75 µg/disc [19] was 14 mm, the zone of inhibition at 50 µg/disc [20] was 11 mm and the zone of inhibition at 25 µg/disc [21] was 9 mm. For the same compound, the zone of inhibition at 10 µg/disc [22] was 0 mm, the zone of inhibition at 1000 µg/disc [23] was 25 mm and the zone of inhibition at 500 µg/disc [24] was 22 mm. It also gave a zone of inhibition at 250 µg/disc [25] of 19 mm and a zone of inhibition at 125 µg/disc [26] of 16 mm.
